Residue numbers refer to the chain shown, from its start. pEC50: −log10 of the molar value. Where “and” joins values, the source holds several entries; their conditions need not be identical. Equal entries are not always repeated. Where two headings read alike, the source gives them in different places. Values belong to the molecule of their own block, whether it stands above or below them.
How the values were obtained:
human M5 = molecular target: T1, human M5 (Homo sapiens, UniProt P08912); experiment: calcium mobilization assay, hM5-CHO cells, FDSS7000; type: cell-based
T1 sequence (P08912 1-532): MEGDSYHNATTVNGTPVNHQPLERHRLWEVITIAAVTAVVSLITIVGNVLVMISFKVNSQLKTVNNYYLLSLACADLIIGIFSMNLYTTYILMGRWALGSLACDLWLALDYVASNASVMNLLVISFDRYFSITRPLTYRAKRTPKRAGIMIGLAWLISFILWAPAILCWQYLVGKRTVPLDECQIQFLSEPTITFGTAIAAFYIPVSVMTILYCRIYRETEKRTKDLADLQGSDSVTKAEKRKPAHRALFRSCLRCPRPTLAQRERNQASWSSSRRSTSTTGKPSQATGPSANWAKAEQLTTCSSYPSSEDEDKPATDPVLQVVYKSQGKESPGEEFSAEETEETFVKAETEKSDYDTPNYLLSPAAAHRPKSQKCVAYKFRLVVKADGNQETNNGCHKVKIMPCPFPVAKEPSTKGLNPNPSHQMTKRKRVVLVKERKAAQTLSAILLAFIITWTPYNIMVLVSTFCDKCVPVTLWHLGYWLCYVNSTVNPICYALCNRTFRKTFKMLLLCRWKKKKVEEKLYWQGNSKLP
Summary of the method: (§1)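 CHO cells stably expressing human or rat M5 were grown in Ham's F-12 with 10% FBS, 20 mM HEPES and 500 μg/mL G418 (37 °C, 5% CO2), then plated at 20 000 cells/well without G418 the day before. Cells were loaded with 1.15 μM Fluo-4 AM for 45 min at 37 °C in HBSS, 20 mM HEPES and 2.5 mM probenecid. Test compound was given as a 10-point 1:3 series from 30 μM final for 2.5 min, then ACh EC20 for 1 min, with calcium read on FDSS7000. EC50 and efficacy came from a four-parameter logistic fit.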

rat M5 = molecular target: T2, rat M5 (Rattus norvegicus, UniProt P08911); experiment: calcium mobilization assay, rM5-CHO cells, FDSS7000; type: cell-based; details: functional calcium assay, n = 3
T2 sequence (P08911 1-531): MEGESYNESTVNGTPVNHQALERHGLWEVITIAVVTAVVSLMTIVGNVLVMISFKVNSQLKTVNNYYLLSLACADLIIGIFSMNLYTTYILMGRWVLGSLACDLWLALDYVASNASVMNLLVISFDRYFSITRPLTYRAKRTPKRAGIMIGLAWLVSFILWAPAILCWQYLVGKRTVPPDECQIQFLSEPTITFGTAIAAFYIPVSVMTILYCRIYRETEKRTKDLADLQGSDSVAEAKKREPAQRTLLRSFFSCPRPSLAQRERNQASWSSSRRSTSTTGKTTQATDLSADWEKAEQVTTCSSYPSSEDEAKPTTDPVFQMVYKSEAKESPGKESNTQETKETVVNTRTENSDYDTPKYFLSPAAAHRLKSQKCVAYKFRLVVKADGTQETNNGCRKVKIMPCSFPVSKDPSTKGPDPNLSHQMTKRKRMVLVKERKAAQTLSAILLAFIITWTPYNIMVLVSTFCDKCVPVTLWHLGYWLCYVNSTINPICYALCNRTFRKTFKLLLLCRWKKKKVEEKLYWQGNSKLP
Summary of the method: as §1

[1] = plasma protein binding, rat; type: in vitro ADME
[2] = plasma protein binding, human; type: in vitro ADME
[3] = brain homogenate binding, rat; type: in vitro ADME
[4] = hepatic microsomal intrinsic clearance, human; type: in vitro ADME; details: based on microsomal intrinsic clearance (CLint)
rat brain distribution = type: in vivo; details: male, Sprague-Dawley, brain and plasma
Summary of the method: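 Male Sprague–Dawley rats received a single IV or IP cassette dose of 0.20–0.25 mg/kg, with n = 1 animal per cassette. Vehicle was ethanol/PEG400/DMSO, with excipient levels adjusted for solubility, at 0.5 mL/kg iv or 3 mL/kg ip. Plasma and brain were sampled nonserially and quantified by LC-MS/MS (positive ESI, MRM).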

[5] = metabolite identification in rat hepatic microsomes; type: in vitro ADME; details: rat and human hepatic microsomes, result in words
Summary of the method: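 Test compound was incubated with rat hepatic microsomes, run alongside human microsomes. Metabolite structures were proposed from LC-UV/MSn data, and major metabolites were assigned by relative peak areas.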

human M1 = molecular target: T3, human M1 (Homo sapiens, UniProt P11229); experiment: mAChR selectivity, PAM activity at human M1; type: cell-based
T3 sequence (P11229 1-460): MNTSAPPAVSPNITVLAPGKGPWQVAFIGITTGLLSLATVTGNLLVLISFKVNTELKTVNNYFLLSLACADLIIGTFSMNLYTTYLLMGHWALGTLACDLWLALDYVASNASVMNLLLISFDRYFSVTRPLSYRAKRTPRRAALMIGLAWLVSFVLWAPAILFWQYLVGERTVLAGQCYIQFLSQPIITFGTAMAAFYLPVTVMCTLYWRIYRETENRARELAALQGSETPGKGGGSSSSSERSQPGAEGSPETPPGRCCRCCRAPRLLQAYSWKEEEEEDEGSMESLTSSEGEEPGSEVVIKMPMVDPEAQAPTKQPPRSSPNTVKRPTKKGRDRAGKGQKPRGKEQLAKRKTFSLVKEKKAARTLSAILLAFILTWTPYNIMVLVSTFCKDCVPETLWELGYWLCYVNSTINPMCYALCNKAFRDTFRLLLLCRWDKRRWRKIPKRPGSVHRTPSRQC

human M2 = molecular target: T4, human M2 (Homo sapiens, UniProt P08172); experiment: mAChR selectivity, PAM activity at human M2; type: cell-based; details: result in words
T4 sequence (P08172 1-466): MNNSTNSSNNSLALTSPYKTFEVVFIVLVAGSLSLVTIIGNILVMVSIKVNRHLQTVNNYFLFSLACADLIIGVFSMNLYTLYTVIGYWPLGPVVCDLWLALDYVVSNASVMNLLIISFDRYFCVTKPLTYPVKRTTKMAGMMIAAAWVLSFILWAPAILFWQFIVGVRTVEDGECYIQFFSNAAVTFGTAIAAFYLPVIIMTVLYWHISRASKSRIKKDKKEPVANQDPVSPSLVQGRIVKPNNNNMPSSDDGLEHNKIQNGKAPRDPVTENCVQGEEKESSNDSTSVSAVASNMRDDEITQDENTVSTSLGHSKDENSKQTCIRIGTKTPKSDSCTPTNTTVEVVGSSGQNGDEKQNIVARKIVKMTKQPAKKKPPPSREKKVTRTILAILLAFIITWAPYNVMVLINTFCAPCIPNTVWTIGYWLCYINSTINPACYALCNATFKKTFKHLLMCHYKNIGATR

human M3 = human M3 (Homo sapiens, UniProt P20309); experiment: mAChR selectivity, PAM activity at human M3; type: cell-based
Chain of human M3 (P20309 whole entry): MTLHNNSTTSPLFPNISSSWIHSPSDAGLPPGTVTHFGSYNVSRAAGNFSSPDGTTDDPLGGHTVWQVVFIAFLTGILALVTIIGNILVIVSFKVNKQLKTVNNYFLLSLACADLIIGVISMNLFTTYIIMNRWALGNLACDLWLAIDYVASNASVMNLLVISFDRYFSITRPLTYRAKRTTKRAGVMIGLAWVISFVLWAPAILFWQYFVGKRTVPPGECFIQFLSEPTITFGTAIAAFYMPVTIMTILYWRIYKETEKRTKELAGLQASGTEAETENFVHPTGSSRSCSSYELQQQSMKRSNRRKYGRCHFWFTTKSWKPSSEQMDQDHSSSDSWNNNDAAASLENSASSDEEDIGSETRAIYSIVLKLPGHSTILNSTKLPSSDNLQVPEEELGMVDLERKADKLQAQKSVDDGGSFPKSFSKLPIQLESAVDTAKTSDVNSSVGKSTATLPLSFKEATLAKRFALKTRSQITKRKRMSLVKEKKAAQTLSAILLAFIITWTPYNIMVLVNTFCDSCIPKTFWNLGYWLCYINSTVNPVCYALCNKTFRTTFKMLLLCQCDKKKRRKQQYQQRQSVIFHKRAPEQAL

human M4 = molecular target: T5, human M4 (Homo sapiens, UniProt P08173); experiment: mAChR selectivity, PAM activity at human M4; type: cell-based; details: result in words
T5 sequence (P08173 1-479): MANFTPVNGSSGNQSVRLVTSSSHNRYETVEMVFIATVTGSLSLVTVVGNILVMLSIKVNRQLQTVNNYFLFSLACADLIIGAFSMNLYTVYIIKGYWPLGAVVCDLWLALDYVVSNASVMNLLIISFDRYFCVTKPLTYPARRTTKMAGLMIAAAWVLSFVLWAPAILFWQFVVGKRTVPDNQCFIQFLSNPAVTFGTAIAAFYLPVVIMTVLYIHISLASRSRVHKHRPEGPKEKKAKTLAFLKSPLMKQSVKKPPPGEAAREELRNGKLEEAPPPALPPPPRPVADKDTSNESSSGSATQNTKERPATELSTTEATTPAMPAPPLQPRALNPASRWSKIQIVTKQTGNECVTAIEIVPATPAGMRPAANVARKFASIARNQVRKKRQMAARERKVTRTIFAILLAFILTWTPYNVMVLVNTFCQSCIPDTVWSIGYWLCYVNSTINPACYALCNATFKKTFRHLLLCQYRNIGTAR

rat M1 = molecular target: T6, rat M1 (Rattus norvegicus, UniProt P08482); experiment: mAChR selectivity, PAM activity at rat M1; type: cell-based
T6 sequence (P08482 1-460): T3 sequence (P11229 1-460) with A5V, T254S, P309S, R320K, A337G, I413V

rat M2 = molecular target: T7, rat M2 (Rattus norvegicus, UniProt P10980); experiment: mAChR selectivity, PAM activity at rat M2; type: cell-based; details: result in words
T7 sequence (P10980 1-466): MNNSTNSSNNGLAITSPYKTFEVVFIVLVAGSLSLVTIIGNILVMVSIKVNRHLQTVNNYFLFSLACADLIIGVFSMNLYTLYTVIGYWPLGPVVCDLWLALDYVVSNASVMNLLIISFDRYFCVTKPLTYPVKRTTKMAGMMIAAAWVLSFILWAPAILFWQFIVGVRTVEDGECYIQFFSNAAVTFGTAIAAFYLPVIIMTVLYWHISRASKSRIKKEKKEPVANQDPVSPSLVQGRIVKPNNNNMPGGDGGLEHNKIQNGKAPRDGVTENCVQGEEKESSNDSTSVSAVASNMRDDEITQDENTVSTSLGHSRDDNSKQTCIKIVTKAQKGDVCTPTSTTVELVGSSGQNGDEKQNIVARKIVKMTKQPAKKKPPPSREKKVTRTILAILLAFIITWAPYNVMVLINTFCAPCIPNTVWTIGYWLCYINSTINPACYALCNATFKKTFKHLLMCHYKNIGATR

rat M3 = rat M3 (Rattus norvegicus, UniProt P08483); experiment: mAChR selectivity, PAM activity at rat M3; type: cell-based
Chain of rat M3 (P08483 whole entry): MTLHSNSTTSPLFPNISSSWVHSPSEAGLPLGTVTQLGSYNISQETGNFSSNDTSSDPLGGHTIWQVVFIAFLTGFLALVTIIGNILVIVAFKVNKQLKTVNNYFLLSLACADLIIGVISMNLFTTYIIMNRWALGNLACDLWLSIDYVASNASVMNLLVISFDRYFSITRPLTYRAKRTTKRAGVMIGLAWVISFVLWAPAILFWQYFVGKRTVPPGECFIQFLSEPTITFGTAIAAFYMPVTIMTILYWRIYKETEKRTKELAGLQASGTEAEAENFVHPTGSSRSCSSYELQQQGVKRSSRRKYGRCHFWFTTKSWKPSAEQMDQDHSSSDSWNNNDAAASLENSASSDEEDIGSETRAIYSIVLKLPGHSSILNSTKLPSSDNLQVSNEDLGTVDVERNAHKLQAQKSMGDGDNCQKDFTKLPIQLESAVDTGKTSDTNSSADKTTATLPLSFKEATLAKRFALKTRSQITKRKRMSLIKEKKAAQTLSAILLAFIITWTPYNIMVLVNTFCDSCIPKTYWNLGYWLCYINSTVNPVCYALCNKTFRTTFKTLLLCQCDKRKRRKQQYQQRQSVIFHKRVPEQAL

rat M4 = molecular target: T8, rat M4 (Rattus norvegicus, UniProt P08485); experiment: mAChR selectivity, PAM activity at rat M4; type: cell-based
T8 sequence (P08485 1-478): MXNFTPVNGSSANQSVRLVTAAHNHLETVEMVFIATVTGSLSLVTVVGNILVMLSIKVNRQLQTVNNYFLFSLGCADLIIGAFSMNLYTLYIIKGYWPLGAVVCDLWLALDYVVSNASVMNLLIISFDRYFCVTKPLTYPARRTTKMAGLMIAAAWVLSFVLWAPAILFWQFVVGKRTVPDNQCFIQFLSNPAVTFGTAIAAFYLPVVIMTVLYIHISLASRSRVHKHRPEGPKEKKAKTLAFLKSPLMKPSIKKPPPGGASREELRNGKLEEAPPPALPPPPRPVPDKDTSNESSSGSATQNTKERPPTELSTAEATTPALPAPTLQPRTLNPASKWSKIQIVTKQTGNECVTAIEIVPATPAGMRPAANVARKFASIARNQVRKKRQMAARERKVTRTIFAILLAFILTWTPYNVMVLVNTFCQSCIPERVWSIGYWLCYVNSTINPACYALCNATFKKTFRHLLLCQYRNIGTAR

hM5 = details: read-out: hM5 EC50; 96 well-format FlexStation II, initial optimization; cited from earlier work
[6] = PAM, functional calcium assay, n = 3

pEC50 (human M5; hM5 EC50, PAM, functional calcium assay, n = 3): 6.32
pEC50 (human M5; hM5 pEC50 ± SEM, PAM, functional calcium assay, n = 3): 6.34
rM5 % ACh Max (rat M5; PAM): 63% ± 3%
pEC50 (rat M5; rM5 EC50, PAM): 6.39
pEC50 (rat M5; rM5 pEC50 ± SEM, PAM): 6.42
fraction unbound [1]: 0.043
fraction unbound [2]: 0.019
fraction unbound [3]: 0.017
predicted hepatic clearance CLhep, human [4]: 20.8 mL/min/kg
Kp (rat brain distribution): 0.17
Kp uu (rat brain distribution): 0.07
metabolism in MetID studies [5]: extensive oxidative metabolism
SMILES: CCN(C(=O)C1CCN(S(=O)(=O)c2ccc3[nH]ncc3c2)CC1)[C@@H]1CCc2ccccc21 [Compound 8, N-Ethyl-N-[(1R)-indan-1-yl]-1-(1H-indazol-5-ylsulfonyl)-piperidine-4-carboxamide]

hM5 % ACh Max (human M5; [6]): 74 % ACh Max and 74±6 % ACh Max
hM5 pEC50 ± SEM (human M5; [6]): 7.46±0.15
increase in M5 PAM potency relative to 18a (human M5; hM5): > 10 fold
pEC50 (human M5; read-out: hM5 EC50, PAM, functional calcium assay, n = 3): 7.39
rM5 % ACh Max (rat M5; PAM): 76 % ACh Max and 76 ± 7 % ACh Max
rM5 pEC50 ± SEM (rat M5; PAM): 7.13 ± 0.04
pEC50 (rat M5; read-out: rM5 EC50, PAM): 7.13
selectivity for M5 versus M1 (human M1; M5-preferring PAM): 20 fold
human M1 % ACh Max (human M1; PAM activity): 67 % ACh Max
pEC50 (human M1; read-out: human M1 EC50, PAM activity): 5.99
human M2 PAM activity (human M2): inactive
selectivity for M5 versus M3 (human M3; M5-preferring PAM): 10 fold
human M3 % ACh Max (human M3; PAM activity): 71 % ACh Max
pEC50 (human M3; read-out: human M3 EC50, PAM activity): 6.33
human M4 PAM activity (human M4): inactive
rat M1 % ACh Max (rat M1): 69 % ACh Max
pEC50 (rat M1; read-out: rat M1 EC50): 6.04
rat M2 PAM activity (rat M2): inactive
rat M3 % ACh Max (rat M3): 51 % ACh Max
pEC50 (rat M3; read-out: rat M3 EC50): 6.11
rat M4 % ACh Max (rat M4): 49 % ACh Max
pEC50 (rat M4; read-out: rat M4 EC50): 5.41
SMILES: CCCN(C(=O)C1CCN(S(=O)(=O)c2ccc3[nH]ncc3c2)CC1)[C@@H]1CCc2c(F)cccc21 [Compound 18g]

rightward shift in M5 PAM potency (human M5; FDSS7000 versus FlexStation II conditions): ~ 5 fold
pEC50 (human M5; hM5 EC50, PAM, 384-well FDSS7000): 5.96
SMILES: CCN(Cc1ccccc1C(F)(F)F)C(=O)C1CCN(S(=O)(=O)c2ccc3[nH]ncc3c2)CC1 [ML380, 1-((1H-indazol-5-yl)sulfonyl)-N-ethyl-N-(2-(trifluoromethyl)benzyl)piperidine-4-carboxamide, reference compound]
pEC50 (hM5): 6.72
